Laboratory results reported in ChEMBL document CHEMBL4376838, “Discovery of Novel Celastrol Derivatives as Hsp90-Cdc37 Interaction Disruptors with Antitumor Activity” (J Med Chem, 2019).
pIC50: −log10 of the molar value. Calls of active or inactive are those of the source. No cut-off for these calls is given here.

Legend:
A549 [1] = assay: Antiproliferative activity against human A549 cells assessed as inhibition of cell growth incubated for 48 hrs by MTT assay; type: functional, cell-based; conditions: A549, 48 h
Outline: (§1)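 MTT read-out. Cells seeded at 5.0 × 10⁴ cells/ml and cultured 24 h, then exposed to the drug over a range of concentrations for 48 h, with matching DMSO as control. MTT (5 mg/ml) added for 4 h, supernatant removed, formazan dissolved in DMSO, OD read at 570 nm. Run in triplicate, mean ± SD (n = 3).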

A549 [2] = assay: Induction of morphological apoptosis in human A549 cells assessed as increase in cells with nuclear fragmentation at 0.3 to 1.2 uM incubated for 48 hrs by Hoechst 33342 and PI staining based fluorescence microscopic method; type: functional, cell-based
Outline: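 A549 cells (4×10^5 per 6 cm dish) were grown 24 h, then exposed to compound at the indicated concentrations or DMSO for 48 h. After PBS washes, cells were stained with Hoechst 33342 (10 µg/ml) plus PI for 5 min at room temperature in the dark and imaged by fluorescence microscopy for nuclear morphology.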

A549 [3] = assay: Induction of mitochondrial membrane potential loss in human A549 cells assessed as cells with hyperpolarized mitochondria by measuring decrease in J-aggregates red fluorescence intensity at 0.8 uM incubated for 24 hrs by JC1 staining based fluorescence microscopic method (reference value: 98.4%); type: functional; set-up: scale not given: the % may be the effect or the level left
A549 [4] = assay: Induction of cell cycle arrest in human A549 cells assessed as accumulation at G2 phase at 0.8 uM incubated for 24 hrs by PI staining based flow cytometric analysis (reference value: 19.37%); type: functional
Outline: (§2)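 A549 cells (4×10^5 per 6 cm dish) were grown 24 h, then exposed to compound (0.2, 0.4, 0.8 μM) or DMSO for 24 h. Cells fixed in 75% ethanol at −20 °C for at least 12 h, treated with RNase A at 37 °C for 30 min, then stained with PI for 15 min in the dark. Analysed by flow cytometry, mean ± SD, n = 3.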

A549 [5] = assay: Induction of cell cycle arrest in human A549 cells assessed as increase in accumulation at G0/G1 phase incubated for 24 hrs by PI staining based flow cytometric analysis; type: functional; outline: as §2
A549 [6] = assay: Induction of apoptosis in human A549 cells assessed as late apoptotic cells at 1.2 uM incubated for 48 hrs by Annexin V-FITC and PI staining based flow cytometric analysis (reference value: 3.0%); type: functional
Outline: (§3)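 A549 cells (4×10^5 per 6 cm dish) cultured 24 h, then treated 48 h with compound or DMSO. Cells gently harvested, washed twice in cold PBS, resuspended in binding buffer with Annexin V and PI, stained 15 min at room temperature in the dark, analysed by flow cytometry. Mean ± SD, n = 3.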

[7] = target: T1, Hsp90 co-chaperone Cdc37 (Homo sapiens) (UniProt Q16543); assay: Binding affinity to Cdc37 in human A549 cells assessed as inhibition of HSP90-Cdc37 interaction by measuring decrease in Akt phosphorylation level at 5 uM incubated for 12 hrs by Western blot analysis; type: cell-based
T1 sequence (whole entry): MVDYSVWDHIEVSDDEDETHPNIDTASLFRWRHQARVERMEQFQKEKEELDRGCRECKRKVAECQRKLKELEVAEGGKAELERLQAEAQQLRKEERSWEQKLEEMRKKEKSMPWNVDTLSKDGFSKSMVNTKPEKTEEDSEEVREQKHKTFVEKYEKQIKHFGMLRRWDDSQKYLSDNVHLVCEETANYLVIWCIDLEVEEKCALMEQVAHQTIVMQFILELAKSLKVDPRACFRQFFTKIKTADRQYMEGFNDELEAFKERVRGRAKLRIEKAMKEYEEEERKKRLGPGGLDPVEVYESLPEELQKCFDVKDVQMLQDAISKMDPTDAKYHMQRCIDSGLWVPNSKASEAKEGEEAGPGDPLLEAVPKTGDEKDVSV
Outline: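 A549 cells seeded 5×10^5 per 6 cm dish, grown 12 h, then exposed to compound or DMSO for 12 h. Lysates adjusted to 3 mg/ml protein (BCA), run on 10% SDS-PAGE, immunoblotted for p-Akt and Cdk4. Band levels quantified against Hsp90 loading control. Three separate experiments, mean ± SD.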

A549 [8] = assay: Induction of apoptosis in human A549 cells assessed as late apoptotic cells at 0.3 uM incubated for 48 hrs by Annexin V-FITC and PI staining based flow cytometric analysis (reference value: 3.0%); type: functional
[9] = target: T1, Hsp90 co-chaperone Cdc37 (Homo sapiens); assay: Binding affinity to recombinant Cdc37 (unknown origin) assessed as inhibition of biotin labeled 3-[3-cyano-3-(4-fluorophenyl)prop-2-enoyl]oxypropyl(2R,4aS,6aR,6aS,14aS,14bR)-10-hydroxy-2,4a,6a,6a,9,14a-hexamethyl-11-oxo-1,3,4,5,6,13,14,14b-octahydropicene-2-carboxylate binding to enzyme at 0.25 to 0.5 uM incubated with compound for 2 hrs before or after incubation with biotin labeled 3-[3-cyano-3-(4-fluorophenyl)prop-2-enoyl]oxypropyl(2R,4aS,6aR,6aS,14aS,14bR)-10-hydroxy-2,4a,6a,6a,9,14a-hexamethyl-11-oxo-1,3,4,5,6,13,14,14b-octahydropicene-2-carboxylate for 2 hrs by pull down assay based immunoblot analysis
Outline: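 Recombinant Cdc37 ([…]) incubated with varying compound concentrations for 2 h, either before or after a 2 h incubation with biotinylated probe (0.5 μM) at 10 °C. Biotin alone served as control. Probe-bound protein captured on streptavidin beads, and input and bound fractions immunoblotted.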

A549 [10] = assay: Induction of mitochondrial membrane potential loss in human A549 cells assessed as cells with hyperpolarized mitochondria by measuring decrease in J-aggregates red fluorescence intensity at 0.2 uM incubated for 24 hrs by JC1 staining based fluorescence microscopic method (reference value: 98.4%); type: functional; set-up: scale not given: the % may be the effect or the level left
HepG2 = assay: Antiproliferative activity against human HepG2 cells assessed as inhibition of cell growth incubated for 48 hrs by MTT assay; type: functional, cell-based; conditions: HepG2, 48 h; outline: as §1
[11] = target: T1, Hsp90 co-chaperone Cdc37 (Homo sapiens); assay: Binding affinity to Cdc37 in human A549 cells assessed as inhibition of HSP90-Cdc37 interaction by measuring decrease in Akt phosphorylation level incubated for 12 hrs by Western blot analysis; type: cell-based
Outline: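 A549 cells (5×10^5 per 6 cm dish) were allowed to settle 12 h, then treated with DMSO or compound at the indicated concentrations for 12 h. Lysates were adjusted to 3 mg/ml protein by BCA and resolved on 10% SDS-PAGE, then Western blotted. β-actin or Hsp90 served as the loading control. Three separate experiments, mean ± SD.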

A549 [12] = assay: Induction of apoptosis in human A549 cells assessed as early apoptotic cells at 0.3 uM incubated for 48 hrs by Annexin V-FITC and PI staining based flow cytometric analysis (reference value: 0.5%); type: functional
A549 [13] = assay: Induction of apoptosis in human A549 cells assessed as viable cells at 1.2 uM incubated for 48 hrs by Annexin V-FITC and PI staining based flow cytometric analysis (reference value: 95.5%); type: functional; conditions: A549, 48 h, read-out: Activity; outline: as §3
A549 [14] = assay: Induction of cell cycle arrest in human A549 cells assessed as accumulation at G1 phase at 0.4 uM incubated for 24 hrs by PI staining based flow cytometric analysis (reference value: 60.14%); type: functional; outline: as §2
A549 [15] = assay: Antiproliferative activity against human A549 cells assessed as inhibition of cell growth at 0.5 uM incubated for 48 hrs by MTT assay relative to control; type: functional; conditions: A549, 48 h, read-out: GI
A549 [16] = assay: Induction of mitochondrial membrane potential loss in human A549 cells assessed as cells with hyperpolarized mitochondria by measuring decrease in J-aggregates red fluorescence intensity at 0.4 uM incubated for 24 hrs by JC1 staining based fluorescence microscopic method (reference value: 98.4%); type: functional; set-up: scale not given: the % may be the effect or the level left

pIC50 (A549 [1]): 6.39
inhibition [7]: Active
Activity [9]: Active
pIC50 (HepG2): 6.03
inhibition [11]: Dose-dependent effect
Structure (SMILES): CC1=C(O)C(=O)C=C2C1=CC=C1[C@@]2(C)CC[C@@]2(C)[C@@H]3C[C@](C)(C(=O)OCCCOC(=O)/C=C(\C#N)c4ccc(F)cc4)CC[C@]3(C)CC[C@]12C
Activity (A549 [2]): Active
Activity (A549 [3]): 72.8%
Activity (A549 [4]): 15.55%
Activity (A549 [5]): Dose-dependent effect
Activity (A549 [6]): 25.2%
Activity (A549 [8]): 9.3%
Activity (A549 [10]): 84.2%
Activity (A549 [12]): 2.2%
viability at 1.2 µM (A549 [13]): 59.2%
Activity (A549 [14]): 67.51%
inhibition of growth at 0.5 µM (A549 [15]): 65.1%
Activity (A549 [16]): 80%
